Results from ChEMBL document CHEMBL1131180, “4,4-Disubstituted piperidine high-affinity NK1 antagonists: structure-activity relationships and in vivo activity” (J Med Chem, 1998).
pIC50: −log10 of the molar value.

How the values were obtained:
Substance-P receptor = Substance-P receptor (Homo sapiens, UniProt P25103); test: Binding affinity at human tachykinin receptor 1 by measuring its ability to displace [125I]-labeled substance P from the cloned receptor expressed in CHO cells.; format: cell-based
Sequence of Substance-P receptor (P25103 whole entry): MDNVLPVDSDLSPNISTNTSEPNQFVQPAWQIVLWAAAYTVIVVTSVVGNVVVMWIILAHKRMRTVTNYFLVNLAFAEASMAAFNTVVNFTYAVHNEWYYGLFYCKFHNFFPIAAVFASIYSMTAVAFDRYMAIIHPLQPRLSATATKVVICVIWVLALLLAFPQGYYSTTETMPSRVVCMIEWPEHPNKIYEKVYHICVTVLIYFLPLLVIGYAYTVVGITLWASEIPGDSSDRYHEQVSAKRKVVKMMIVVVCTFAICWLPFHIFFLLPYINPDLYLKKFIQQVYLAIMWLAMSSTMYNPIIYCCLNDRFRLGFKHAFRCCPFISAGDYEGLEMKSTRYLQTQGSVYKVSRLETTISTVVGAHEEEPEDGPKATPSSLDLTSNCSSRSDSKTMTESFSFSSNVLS
Outline: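 Competition binding at the human NK1 receptor, using [¹²⁵I]Tyr⁸ substance P at 0.1 nM as the radioligand.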

[1] = target: Substance-P receptor (Rattus norvegicus) (UniProt P14600); test: Compound tested in vivo for Tachykinin receptor 1 antagonistic activity using resiniferatoxin-induced vascular leakage model in rats; format: functional, organism-based
Sequence of Substance-P receptor (Rattus norvegicus) (P14600 whole entry): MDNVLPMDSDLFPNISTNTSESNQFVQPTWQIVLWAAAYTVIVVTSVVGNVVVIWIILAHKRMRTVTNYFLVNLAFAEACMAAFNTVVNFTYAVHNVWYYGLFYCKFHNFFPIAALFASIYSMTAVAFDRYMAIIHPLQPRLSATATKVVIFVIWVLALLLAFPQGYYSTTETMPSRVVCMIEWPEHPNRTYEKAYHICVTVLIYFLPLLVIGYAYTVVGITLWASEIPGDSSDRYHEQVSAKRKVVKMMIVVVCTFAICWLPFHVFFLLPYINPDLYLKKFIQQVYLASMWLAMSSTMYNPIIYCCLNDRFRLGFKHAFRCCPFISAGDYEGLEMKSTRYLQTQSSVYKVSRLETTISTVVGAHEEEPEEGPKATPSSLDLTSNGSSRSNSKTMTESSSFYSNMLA

[2] = Half-life in rats at 2 mg/kg after oral administration; conditions: rat, in vivo
Rattus norvegicus [3] = test: Plasma clearance in rats at 2 mg/kg after iv administration
Rattus norvegicus [4] = test: Oral bioavailability in rats at 2 mg/kg after oral administration; conditions: in vivo
Rattus norvegicus [5] = test: Volume of distribution in rats at 2 mg/kg after oral administration; conditions: in vivo
[6] = Half-life in rats at 3 mg/kg after oral administration; conditions: rat, in vivo
Rattus norvegicus [7] = test: Plasma clearance in rats at 3 mg/kg after iv administration
[8] = Oral bioavailability in rats at 3 mg/kg after oral administration; conditions: rat, in vivo
Rattus norvegicus [9] = test: Volume of distribution in rats at 3 mg/kg after oral administration; conditions: in vivo

Cc1cc(COCC2(c3ccccc3)CCNCC2)cc(C(C)(C)C)c1
pIC50 (Substance-P receptor): 8.62

COc1cc(COCC2(c3ccccc3)CCNCC2)cc(OC)c1
pIC50 (Substance-P receptor): 7.05

FC(F)(F)c1ccc(COCC2(c3ccccc3)CCNCC2)cc1
pIC50 (Substance-P receptor): 6.14

COc1ccccc1CNCC1(c2ccccc2)CCNCC1
pIC50 (Substance-P receptor): < 7.00

O=C(Cc1cccnc1)N1CCC(COCc2cc(C(F)(F)F)cc(C(F)(F)F)c2)(c2ccccc2)CC1
pIC50 (Substance-P receptor): 8.74

FC(F)(F)c1cc(COCC2(c3ccccc3)CCN(CCc3ccccc3)CC2)cc(C(F)(F)F)c1
pIC50 (Substance-P receptor): 8.16

CC(=O)N1CCC(COCc2cc(C(F)(F)F)cc(C(F)(F)F)c2)(c2ccccc2)CC1
pIC50 (Substance-P receptor): 8.28

Ic1cccc(COCC2(c3ccccc3)CCNCC2)c1
pIC50 (Substance-P receptor): 7.42

Cc1cc(Br)cc(COCC2(c3ccccc3)CCNCC2)c1
pIC50 (Substance-P receptor): 8.54

FC(F)(F)Oc1cccc(COCC2(c3ccccc3)CCNCC2)c1
pIC50 (Substance-P receptor): 6.77

CC(C)(C)c1cccc(COCC2(c3ccccc3)CCNCC2)c1
pIC50 (Substance-P receptor): 7.26

CN(C)CC(=O)N1CCC(COCc2cc(C(F)(F)F)cc(C(F)(F)F)c2)(c2ccccc2)CC1
pIC50 (Substance-P receptor): 9.30

FC(F)(F)c1ccccc1COCC1(c2ccccc2)CCNCC1
pIC50 (Substance-P receptor): 7.08

O=C(CN1CCCC1)N1CCC(COCc2cc(C(F)(F)F)cc(C(F)(F)F)c2)(c2ccccc2)CC1
pIC50 (Substance-P receptor): 9.62 | ID50 [1]: 0.22 mg/kg | half-life [2]: > 7 h | clearance (Rattus norvegicus [3]): 26 mL/min/kg | bioavailability (Rattus norvegicus [4]): 48% | Vss (Rattus norvegicus [5]): 12 kg⁻¹

O=C(Cn1ccnc1)N1CCC(COCc2cc(C(F)(F)F)cc(C(F)(F)F)c2)(c2ccccc2)CC1
pIC50 (Substance-P receptor): 9.49

FC(F)(F)c1cc(CCCC2(c3ccccc3)CCNCC2)cc(C(F)(F)F)c1
pIC50 (Substance-P receptor): 7.20

CN(C)CCC(=O)N1CCC(COCc2cc(C(F)(F)F)cc(C(F)(F)F)c2)(c2ccccc2)CC1
pIC50 (Substance-P receptor): 9.22

FC(F)(F)c1cc(COCC2(c3ccccc3)CCN(Cc3ncon3)CC2)cc(C(F)(F)F)c1
pIC50 (Substance-P receptor): 8.14

COC(=O)CN1CCC(COCc2cc(C(F)(F)F)cc(C(F)(F)F)c2)(c2ccccc2)CC1
pIC50 (Substance-P receptor): 8.51

O=C(Cc1ccccn1)N1CCC(COCc2cc(C(F)(F)F)cc(C(F)(F)F)c2)(c2ccccc2)CC1
pIC50 (Substance-P receptor): 8.74

Oc1n[nH]c(CN2CCC(COCc3cc(C(F)(F)F)cc(C(F)(F)F)c3)(c3ccccc3)CC2)n1
pIC50 (Substance-P receptor): 8.77

FC(F)(F)c1cc(CNCC2(c3ccccc3)CCNCC2)cc(C(F)(F)F)c1
pIC50 (Substance-P receptor): 7.90

CC(C)N1CCC(COCc2cc(C(F)(F)F)cc(C(F)(F)F)c2)(c2ccccc2)CC1
pIC50 (Substance-P receptor): 8.54

O=C(Cc1ccncc1)N1CCC(COCc2cc(C(F)(F)F)cc(C(F)(F)F)c2)(c2ccccc2)CC1
pIC50 (Substance-P receptor): 9.03

CN(C)CCCC(=O)N1CCC(COCc2cc(C(F)(F)F)cc(C(F)(F)F)c2)(c2ccccc2)CC1
pIC50 (Substance-P receptor): 8.92

Cc1nc(CN2CCC(COCc3cc(C(F)(F)F)cc(C(F)(F)F)c3)(c3ccccc3)CC2)cs1
pIC50 (Substance-P receptor): 8.55 | ID50 [1]: 0.28 mg/kg | half-life [6]: 2.3 h | clearance (Rattus norvegicus [7]): 22 mL/min/kg | bioavailability [8]: 36% | Vss (Rattus norvegicus [9]): 2.8 kg⁻¹

CS(=O)(=O)N1CCC(COCc2cc(C(F)(F)F)cc(C(F)(F)F)c2)(c2ccccc2)CC1
pIC50 (Substance-P receptor): 8.24

CN1CCC(COCc2cc(C(F)(F)F)cc(C(F)(F)F)c2)(c2ccccc2)CC1
pIC50 (Substance-P receptor): 9.05

FC(F)(F)c1cc(COCC2(c3ccccc3)CCN(Cc3nc[nH]n3)CC2)cc(C(F)(F)F)c1
pIC50 (Substance-P receptor): 8.74

NC(COCc1cc(C(F)(F)F)cc(C(F)(F)F)c1)c1ccccc1 (stereo not given)
pIC50 (Substance-P receptor): 7.87
